Reference: ChEMBL document CHEMBL1667749, “Design & synthesis of N'-[substituted] pyridine-4-carbohydrazides as potential anticonvulsant agents” (Eur J Med Chem, 2011)
Activity calls are given as the source filed them. The rule behind the calls is not given here.

Columns and labels:
Rattus norvegicus [1] = assay: Acute toxicity in Sprague-Dawley rat assessed as motor impairment at 100 mg/kg, ip after 4 hrs; assay type: organism-based; parameters: dose 100 mg/kg, route intraperitoneal; settings: in vivo
Procedure, shortened: (§1)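 Male albino Sprague Dawley rats, two per dose, given test compound i.p. as a suspension in 0.5% methyl cellulose. Behaviour was closely observed and recorded over 4 h to detect acute motor impairment. Values are scored as animals toxic over animals tested at each time point.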

Rattus norvegicus [2] = assay: Acute toxicity in Sprague-Dawley rat assessed as motor impairment at 100 mg/kg, ip after 2 hrs; assay type: organism-based; parameters: dose 100 mg/kg, route intraperitoneal; settings: in vivo; procedure, shortened: as §1
Rattus norvegicus [3] = assay: Acute toxicity in Sprague-Dawley rat assessed as motor impairment at 100 mg/kg, ip after 1 hr; assay type: organism-based; parameters: dose 100 mg/kg, route intraperitoneal; settings: in vivo; procedure, shortened: as §1
Rattus norvegicus [4] = assay: Acute toxicity in Sprague-Dawley rat assessed as motor impairment at 100 mg/kg, ip after 0.5 hrs; assay type: organism-based; parameters: dose 100 mg/kg, route intraperitoneal; settings: in vivo; procedure, shortened: as §1
Rattus norvegicus [5] = assay: Acute toxicity in Sprague-Dawley rat assessed as motor impairment at 100 mg/kg, ip after 0.25 hrs; assay type: organism-based; parameters: dose 100 mg/kg, route intraperitoneal; settings: in vivo; procedure, shortened: as §1
Mus musculus [6] = assay: Neurotoxicity in albino CF-1 mouse assessed as motor impairment at 300 mg/kg, ip after 0.5 hrs by rotarod test; assay type: toxicity, organism-based; parameters: dose 300 mg/kg, route intraperitoneal; settings: in vivo
Procedure, shortened: (§2)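 Minimal motor impairment in male CF-1 mice by rotorod after i.p. dosing; toxic if animal falls off rotating rod 3 times within 1 min. Screen doses 30, 100, 300 mg/kg; quantitative TD50 (95% confidence interval) determined at time of peak effect.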

Mus musculus [7] = assay: Neurotoxicity in albino CF-1 mouse assessed as motor impairment at 300 mg/kg, ip after 4 hrs by rotarod test; assay type: toxicity, organism-based; parameters: dose 300 mg/kg, route intraperitoneal; settings: in vivo; procedure, shortened: as §2
Rattus norvegicus [8] = assay: Toxicity in Sprague-Dawley rat assessed as change in body weight at 600 mg/kg, ip measured after 24 hrs of clonus of one of the fore limbs seizure stage in protected rat; assay type: organism-based; parameters: dose 600 mg/kg, route intraperitoneal; settings: in vivo
Procedure, shortened: (§3)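 Male Sprague Dawley rats (150–180 g) dosed i.p. then challenged with pilocarpine; body weight change measured 24 h after first Stage III seizure, split by protected and non-protected rats, given ± S.E.M.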

Rattus norvegicus [9] = assay: Toxicity in Sprague-Dawley rat assessed as change in body weight at 600 mg/kg, ip measured after 24 hrs of clonus of one of the fore limbs seizure stage in non-protected rat; assay type: organism-based; parameters: dose 600 mg/kg, route intraperitoneal; settings: in vivo; procedure, shortened: as §3
[10] = Octanol-phosphate buffer partition coefficient, log P of the compound at 5 mg, after 24 hrs by UV spectroscopic analysis; assay type: physicochemical
Procedure, shortened: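 5 mg compound added to 10 mL octanol plus 10 mL phosphate buffer in stoppered tube, mechanically shaken 24 h at room temperature, then left in separating funnel 6 h to equilibrate.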

Rattus norvegicus [11] = assay: Acute toxicity in Sprague-Dawley rat assessed as motor impairment at 300 mg/kg, ip after 0.25 hrs; assay type: organism-based; parameters: dose 300 mg/kg, route intraperitoneal; settings: in vivo; procedure, shortened: as §1
Rattus norvegicus [12] = assay: Acute toxicity in Sprague-Dawley rat assessed as motor impairment at 300 mg/kg, ip after 0.5 hrs; assay type: organism-based; parameters: dose 300 mg/kg, route intraperitoneal; settings: in vivo; procedure, shortened: as §1
Rattus norvegicus [13] = assay: Acute toxicity in Sprague-Dawley rat assessed as motor impairment at 300 mg/kg, ip after 1 hr; assay type: organism-based; parameters: dose 300 mg/kg, route intraperitoneal; settings: in vivo; procedure, shortened: as §1
Rattus norvegicus [14] = assay: Acute toxicity in Sprague-Dawley rat assessed as motor impairment at 300 mg/kg, ip after 2 hrs; assay type: organism-based; parameters: dose 300 mg/kg, route intraperitoneal; settings: in vivo; procedure, shortened: as §1
Rattus norvegicus [15] = assay: Acute toxicity in Sprague-Dawley rat assessed as motor impairment at 300 mg/kg, ip after 4 hrs; assay type: organism-based; parameters: dose 300 mg/kg, route intraperitoneal; settings: in vivo; procedure, shortened: as §1
Rattus norvegicus [16] = assay: Acute toxicity in Sprague-Dawley rat assessed as motor impairment at 600 mg/kg, ip after 0.25 hrs; assay type: organism-based; parameters: dose 600 mg/kg, route intraperitoneal; settings: in vivo; procedure, shortened: as §1
Rattus norvegicus [17] = assay: Acute toxicity in Sprague-Dawley rat assessed as motor impairment at 600 mg/kg, ip after 0.5 hrs; assay type: organism-based; parameters: dose 600 mg/kg, route intraperitoneal; settings: in vivo; procedure, shortened: as §1
Rattus norvegicus [18] = assay: Acute toxicity in Sprague-Dawley rat assessed as motor impairment at 600 mg/kg, ip after 1 hr; assay type: organism-based; parameters: dose 600 mg/kg, route intraperitoneal; settings: in vivo; procedure, shortened: as §1
Rattus norvegicus [19] = assay: Acute toxicity in Sprague-Dawley rat assessed as motor impairment at 600 mg/kg, ip after 2 hrs; assay type: organism-based; parameters: dose 600 mg/kg, route intraperitoneal; settings: in vivo; procedure, shortened: as §1
Rattus norvegicus [20] = assay: Acute toxicity in Sprague-Dawley rat assessed as motor impairment at 600 mg/kg, ip after 4 hrs; assay type: organism-based; parameters: dose 600 mg/kg, route intraperitoneal; settings: in vivo; procedure, shortened: as §1
Mus musculus [21] = assay: Anticonvulsant activity in albino CF-1 mouse assessed as protection against maximal electroshock-induced seizures at 300 mg/kg, ip after 0.5 hrs; assay type: functional, organism-based; parameters: dose 300 mg/kg
Procedure, shortened: (§4)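 Male CF-1 mice (18–25 g), i.p. in 0.5% methyl cellulose at 30, 100 and 300 mg/kg; MES: 60 Hz, 50 mA, 0.2 s through tetracaine-primed corneal electrodes; protection = abolished hind limb tonic extension. Value given as minimum dose active in half or more of mice.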

Mus musculus [22] = assay: Anticonvulsant activity in albino CF-1 mouse assessed as protection against maximal electroshock-induced seizures at 300 mg/kg, ip after 2 hrs; assay type: functional, organism-based; parameters: dose 300 mg/kg; procedure, shortened: as §4
Mus musculus [23] = assay: Anticonvulsant activity in albino CF-1 mouse assessed as protection against maximal electroshock-induced seizures at 300 mg/kg, ip after 4 hrs; assay type: functional, organism-based; parameters: dose 300 mg/kg; procedure, shortened: as §4
Mus musculus [24] = assay: Anticonvulsant activity in albino CF-1 mouse assessed as protection against subcutaneous metrazol-induced seizures at 300 mg/kg, ip after 4 hrs; assay type: functional, organism-based; parameters: dose 300 mg/kg
Procedure, shortened: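 Male CF-1 mice, i.p. at 30, 100, 300 mg/kg in 0.5% methyl cellulose; metrazol dose convulsing 97% of animals injected s.c. in midline neck fold, mice isolated and watched 30 min; protected if no 3–5 s clonic spasm episode of limbs, jaws or vibrissae.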

Mus musculus [25] = assay: Anticonvulsant activity in ip dosed albino CF-1 mouse assessed as dose required to protect against subcutaneous metrazol-induced seizures after 0.5 hrs; assay type: functional
Procedure, shortened: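 Male albino CF-1 mice (18-25 g) received i.p. compound suspended in 0.5% methyl cellulose at 30, 100 and 300 mg/kg. Metrazol at a dose convulsing 97% of animals was given s.c. in the midline neck fold, and mice were observed 30 min in isolation. A clonic spasm of about 3-5 s was the end point. The value is the minimum dose protecting half or more of the mice.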

O=C1Nc2ccccc2/C1=N/NC(=O)c1ccncc1
Activity (Rattus norvegicus [1]): Non-toxic
Activity (Rattus norvegicus [2]): Non-toxic
Activity (Rattus norvegicus [3]): Non-toxic
Activity (Rattus norvegicus [4]): Non-toxic
Activity (Rattus norvegicus [5]): Non-toxic
Activity (Mus musculus [6]): Non-toxic
Activity (Mus musculus [7]): Non-toxic
Activity (Rattus norvegicus [8]): Non-toxic
Activity (Rattus norvegicus [9]): 20 g
logP at 24 h [10]: 1.12
Activity (Rattus norvegicus [11]): Non-toxic
Activity (Rattus norvegicus [12]): Non-toxic
Activity (Rattus norvegicus [13]): Non-toxic
Activity (Rattus norvegicus [14]): Non-toxic
Activity (Rattus norvegicus [15]): Non-toxic
Activity (Rattus norvegicus [16]): Non-toxic
Activity (Rattus norvegicus [17]): Non-toxic
Activity (Rattus norvegicus [18]): Non-toxic
Activity (Rattus norvegicus [19]): Non-toxic
Activity (Rattus norvegicus [20]): Non-toxic

CCCC(CCC)C(=O)[O-].[Na+] [VALPROATE SODIUM]
Activity (Mus musculus [21]): inactive
Activity (Mus musculus [22]): inactive
Activity (Mus musculus [23]): inactive
Activity (Mus musculus [24]): inactive
Activity (Mus musculus [25]): 300 mg/kg
Activity (Mus musculus [6]): Non-toxic
Activity (Mus musculus [7]): Non-toxic
